The record followed here is PubChem BioAssay.

One may read the viability as a read-out of living cells in per cent, often relative to untreated cells. The inhibition is the relative decrease from the control value, in per cent.

A short description of assay [1]: reducers of endogenous Her2 protein level, primary screen, SKBR3 breast tumor cells, AlphaScreen, ATP viability (AID 461;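 active = Her2 level under about 52% in both replicate screens, with viability over 70% of control, limit read from the data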;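 for Her2 level: lower value means less Her2 protein in the cells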;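 for viability: percent of carrier control wells set as 100% viability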). The settings on record: 18-24 h, measured here: SKBR3 viability, ATP luminescence, at 10 µM. A general note: Bead proximity is the source of the signal in Alpha formats.
The target of assay [2] is Receptor tyrosine-protein kinase erbB-2 (Homo sapiens) (UniProt P04626). Described as above. The note with it: 18-24 h, at 10 µM, stronger effect = lower value.
Assay [3] in a line: SK-BR-3 cell growth inhibitors, pilot screen, 24 h, human (AID 572;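 active = viability at or below 10% of carrier control in both of two separate runs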;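 note: compound exposure lasted between 18 and 24 h rather than exactly 24 h; 100% = carrier-treated control wells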). The note with it: SK-BR-3 viability, CellTiter-Glo luminescence, at 10 µM, stronger effect = lower value. (In general: In ATP-based viability assays light output follows the ATP content of the culture.)
A short description of assay [4]: HUVEC growth inhibition – cell-based, human, primary screen (AID 575).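 Note: 100% = median of untreated cell wells with 0.1% DMSO on each plate.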 The note with it: HUVEC proliferation, CellTiter-Glo luminescence, 72 h; at 10 µM; stronger effect = lower value. Put shortly:
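material = primary HUVEC, no more than 12 passages | input = 1250 cells per well | controls = vehicle and MePR control wells | measured by = CTG luminescence | times = 72 h compound incubation | format = collagen-coated 384-well format | read-out = % viability vs DMSO wells | doses = single 10 µM dose, 0.1% DMSO, from 5x medium stock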

The nature of assay [5]: growth inhibitors of H69AR lung tumor, primary screen, human, duplicate replicates (AID 580;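 active = viability at or under a set limit in both replicates, limit being median viability minus 3 SD, cut at about 48% in these data, passing the limit was not always enough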;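 note: 100% = mean luminescence of untreated wells and 0% = no signal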). The settings on record: H69AR lung tumor cells viability, ATP luminescence, 72 h; at 10 µM; stronger effect = lower value.
Assay [6] in a line: reversal of MRP1-mediated doxorubicin resistance, pilot screen, H69AR cells, doxorubicin co-treatment (AID 601;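 active = viability loss from added drug above about 55%, and viability with drug at most 40%, in both replicates, limit read from the data, passing the limit was not always enough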). The settings on record: CellTiter-Glo, 72 h, at 10 µM; for differential viability (reversal): stronger effect = higher value.
Assay [7] is described as follows: 384-well plate pilot, post-Golgi transport modulator project, inhibition of yeast transport mutant growth (AID 636; in the data active = inhibition above about 31%). The note with it: absorbance 615 nm, about 18 h, stronger effect = higher value.
Assay [8] in a line: growth suppression of yeast trafficking mutant, preliminary HTS, modulators of trafficking downstream of Golgi apparatus project, 1536-format plate, OD 615 nm (AID 637; in the data active = inhibition above about 30%). The settings on record: yeast transport mutant growth, absorbance 615 nm, 18 h; stronger effect = higher value.
[9] abbreviates: H69AR cells + 2 uM doxorubicin, measured here: viability with 2 uM doxorubicin, stronger effect = lower value.
[10] abbreviates: H69AR cells, compound alone cytotoxicity.

Calls of active or inactive are those of the source.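 Rule for the calls, unless noted: active = viability at or below 30% in both replicate assays; inconclusive = viability at or below 30% in just one of the two assays; inactive = the rest.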

Receptor tyrosine-protein kinase erbB-2 (Homo sapiens), sequence (P04626 whole entry, looked up): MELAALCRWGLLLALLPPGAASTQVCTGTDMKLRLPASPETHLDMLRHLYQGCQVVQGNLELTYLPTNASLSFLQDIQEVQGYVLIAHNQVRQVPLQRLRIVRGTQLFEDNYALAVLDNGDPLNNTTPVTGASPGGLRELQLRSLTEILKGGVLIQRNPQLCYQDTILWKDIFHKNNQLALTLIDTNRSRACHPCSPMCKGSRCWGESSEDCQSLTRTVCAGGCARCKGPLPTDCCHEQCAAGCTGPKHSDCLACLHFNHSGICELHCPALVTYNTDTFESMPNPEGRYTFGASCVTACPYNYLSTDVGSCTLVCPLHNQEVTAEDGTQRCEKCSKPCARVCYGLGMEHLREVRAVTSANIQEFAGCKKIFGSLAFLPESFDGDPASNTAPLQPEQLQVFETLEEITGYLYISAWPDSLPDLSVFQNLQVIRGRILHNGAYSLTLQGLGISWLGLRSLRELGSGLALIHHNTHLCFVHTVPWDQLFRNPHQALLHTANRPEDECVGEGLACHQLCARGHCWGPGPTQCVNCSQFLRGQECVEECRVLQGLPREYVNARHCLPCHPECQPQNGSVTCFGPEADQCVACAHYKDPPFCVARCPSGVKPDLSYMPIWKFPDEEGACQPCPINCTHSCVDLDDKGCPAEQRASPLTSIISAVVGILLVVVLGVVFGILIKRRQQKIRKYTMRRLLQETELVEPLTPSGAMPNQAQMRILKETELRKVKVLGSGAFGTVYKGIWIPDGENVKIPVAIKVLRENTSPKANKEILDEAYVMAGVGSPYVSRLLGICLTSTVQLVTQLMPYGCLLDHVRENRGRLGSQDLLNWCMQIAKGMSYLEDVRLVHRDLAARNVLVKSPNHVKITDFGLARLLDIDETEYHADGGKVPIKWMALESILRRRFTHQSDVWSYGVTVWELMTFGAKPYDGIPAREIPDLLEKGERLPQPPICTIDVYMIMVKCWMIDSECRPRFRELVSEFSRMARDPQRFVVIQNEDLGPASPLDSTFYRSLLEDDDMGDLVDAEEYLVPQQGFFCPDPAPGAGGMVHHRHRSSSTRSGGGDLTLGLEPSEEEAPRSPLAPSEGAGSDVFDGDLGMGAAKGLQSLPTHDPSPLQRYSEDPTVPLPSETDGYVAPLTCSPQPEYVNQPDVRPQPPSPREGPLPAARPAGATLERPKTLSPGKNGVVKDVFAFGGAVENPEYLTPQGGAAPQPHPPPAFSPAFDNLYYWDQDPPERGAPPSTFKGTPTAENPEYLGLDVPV

For the molecule `O=C(c1ccco1)N(Cc1cc2ccccc2[nH]c1=O)C1CCCCC1`, the viability in assay [1] is 98.5%; in assay [3], 98.5% (inactive); in assay [4], 91.7% (inactive); in assay [5], 95% (inactive); in assay [6] (setting [9]) it was 82.1%; in assay [6] (setting [10]) it was 95%. Moreover, the Her2 level in assay [2] was 103% (inactive). The differential viability (reversal) in assay [6] (H69AR cells + 2 uM doxorubicin) was 12.9% (inactive). Moreover, the inhibition was 0.39% (inactive) in assay [7] and -6.35% (inactive) in assay [8].
`O=C(Cn1nc(C(F)(F)F)c2c1CCCC2)NCCN1CCOCC1`: the viability in assay [1] is 110%; in assay [3] it was 110% (inactive); in assay [4], 108% (inactive); in assay [5] it was 91.5% (inactive); in assay [6] (setting [9]), 87.5%; in assay [6] (setting [10]), 91.5%. In addition, in assay [2], the Her2 level was 89% (inactive). The differential viability (reversal) in assay [6] (H69AR cells + 2 uM doxorubicin) is 4.05% (inactive). Also, the results for the inhibition in assay [7] and in assay [8] were -1.18% (inactive) and 3.93% (inactive), respectively.
Take `COc1ccc(N2CCN(C(=O)C(OC(C)=O)c3ccccc3)CC2)cc1` (stereo not given): the viability in assay [1] is 96.5%; in assay [3], 96.5% (inactive); in assay [4] it was 89.4% (inactive); in assay [5], 97% (inactive); in assay [6] (setting [9]), 94.9%; in assay [6] (setting [10]) it was 97%. The Her2 level in assay [2] was 99% (inactive). Moreover, the differential viability (reversal) in assay [6] (H69AR cells + 2 uM doxorubicin) was 2.1% (inactive). In addition, the inhibition in assay [7] was -0.53% (inactive); in assay [8], -2.38% (inactive).
Consider `COc1ccccc1N1C(=O)CC(Sc2nc(C)cc(C)n2)C1=O` (stereo not given), for which the viability in assay [1] is 87%; in assay [3], 87% (inactive); in assay [4] it was 102% (inactive); in assay [5], 83.4% (inactive); in assay [6] (setting [9]), 92.7%; in assay [6] (setting [10]) it was 83.4%. For the same molecule, the Her2 level in assay [2] is 96.5% (inactive). Further, the differential viability (reversal) in assay [6] (H69AR cells + 2 uM doxorubicin) was -9.3% (inactive). In addition, the inhibition in assay [7] was -5.84% (inactive); in assay [8] it was -7.21% (inactive).
With `CCOC(=O)N1CCN(C(=O)c2csc3c2CCCCC3)CC1`, the viability in assay [1] is 93.5%; in assay [3], 93.5% (inactive); in assay [4], 94.9% (inactive); in assay [5], 90.8% (inactive); in assay [6] (setting [9]) it was 92.5%; in assay [6] (setting [10]) it was 90.8%. Also, the Her2 level in assay [2] is 112% (inactive). In addition, the differential viability (reversal) in assay [6] (H69AR cells + 2 uM doxorubicin) was -1.73% (inactive). The inhibition in assay [7] is 0.51% (inactive); in assay [8], -13.7% (inactive).
Take `C/C(N)=C(/C#N)C(=O)CSc1nnc(Nc2cccc(C)c2)s1`: the viability in assay [1] was 114%; in assay [3], 114% (inactive); in assay [4] it was 77.5% (inactive); in assay [5], 83.8% (inactive); in assay [6] (setting [9]), 76%; in assay [6] (setting [10]), 83.8%. In addition, the Her2 level in assay [2] is 79% (inactive). Moreover, the differential viability (reversal) in assay [6] (H69AR cells + 2 uM doxorubicin) was 7.75% (inactive). The figures for the inhibition in assay [7] and in assay [8] were -2% (inactive) and 0.65% (inactive), respectively.
In the case of `Cc1nc(SCC#N)c2c(C)c(C)sc2n1`, the viability in assay [1] was 128%; in assay [3], 128% (inactive); in assay [4], 98.6% (inactive); in assay [5], 98.4% (inactive); in assay [6] (setting [9]) it was 88.6%; in assay [6] (setting [10]), 98.4%. Also, in assay [2], the Her2 level was 107% (inactive). Also, the differential viability (reversal) in assay [6] (H69AR cells + 2 uM doxorubicin) was 9.83% (inactive). Moreover, the figures for the inhibition in assay [7] and in assay [8] were -5.33% (inactive) and -0.65% (inactive), respectively.
Consider `O=C(CSc1n[nH]c(-c2cccs2)n1)N1CCN(S(=O)(=O)c2ccccc2)CC1`, for which the viability in assay [1] is 80.5%; in assay [3] it was 80.5% (inactive); in assay [4] it was 97.4% (inactive); in assay [5] it was 102% (inactive); in assay [6] (setting [9]) it was 106%; in assay [6] (setting [10]) it was 102%. The Her2 level in assay [2] was 78.5% (inactive). Also, the differential viability (reversal) in assay [6] (H69AR cells + 2 uM doxorubicin) was -3.67% (inactive). The inhibition in assay [7] was 0.91% (inactive); in assay [8] it was 9.84% (inactive).
With `Cc1cc(N2CCN(c3ccccn3)CC2)n2nc(C)nc2n1`, the viability was 102% in assay [1]; 102% (inactive) in assay [3]; 90.2% (inactive) in assay [4]; 87.4% (inactive) in assay [5]; 94.7% in assay [6] (setting [9]); 87.4% in assay [6] (setting [10]). Moreover, the Her2 level in assay [2] was 114% (inactive). The differential viability (reversal) in assay [6] (H69AR cells + 2 uM doxorubicin) is -7.31% (inactive). Also, the inhibition in assay [7] is -4.23% (inactive); in assay [8] it was -7% (inactive).
In the case of `COc1ccccc1Nc1ccc(C(=O)NC2CCCCC2)cn1`, the viability in assay [1] was 100%; in assay [3], 100% (inactive); in assay [4] it was 106% (inactive); in assay [5] it was 93.2% (inactive); in assay [6] (setting [9]), 81.2%; in assay [6] (setting [10]), 93.2%. Also, the Her2 level in assay [2] is 96% (inactive). In assay [6] (H69AR cells + 2 uM doxorubicin), the differential viability (reversal) was 12% (inactive). The results for the inhibition in assay [7] and in assay [8] were -3.92% (inactive) and -3.11% (inactive), respectively.
As for `COc1ccccc1-n1cnc(N)c1C(C)=O`, the viability in assay [1] was 110%; in assay [3] it was 110% (inactive); in assay [4], 105% (inactive); in assay [5] it was 103% (inactive); in assay [6] (setting [9]), 104%; in assay [6] (setting [10]) it was 103%. Further, the Her2 level in assay [2] was 103% (inactive). In assay [6] (H69AR cells + 2 uM doxorubicin), the differential viability (reversal) was -0.75% (inactive). The inhibition is -4.21% (inactive) in assay [7] and 7.7% (inactive) in assay [8].
Take `CCOC(=O)C1CCCN(Cc2nc(N)nc(Nc3ccc(C)cc3)n2)C1` (stereo not given): the viability was 99.5% in assay [1]; 99.5% (inactive) in assay [3]; 80% (inactive) in assay [4]; 87.4% (inactive) in assay [5]; 88.6% in assay [6] (setting [9]); 87.4% in assay [6] (setting [10]). Also, in assay [2], the Her2 level is 78% (inactive). The differential viability (reversal) in assay [6] (H69AR cells + 2 uM doxorubicin) was -1.19% (inactive). For the same molecule, the results for the inhibition in assay [7] and in assay [8] were 0% (inactive) and 7.54% (inactive), respectively.
In the case of `C=CCn1c(COc2ccccc2)nnc1SCC(=O)C(C)(C)C`, the viability was 78% in assay [1]; 78% (inactive) in assay [3]; 102% (inactive) in assay [4]; 97.8% (inactive) in assay [5]; 92.6% in assay [6] (setting [9]); 97.8% in assay [6] (setting [10]). The Her2 level in assay [2] was 107% (inactive). In addition, in assay [6] (H69AR cells + 2 uM doxorubicin), the differential viability (reversal) is 5.13% (inactive). For the same molecule, the figures for the inhibition in assay [7] and in assay [8] were -1.95% (inactive) and -4.67% (inactive), respectively.
For the molecule `Cc1nn(Cc2ccc(C(=O)NC3CCCCC3)o2)c(C)c1Br`, the viability in assay [1] is 94.5%; in assay [3] it was 94.5% (inactive); in assay [4], 86.9% (inactive); in assay [5], 92.9% (inactive); in assay [6] (setting [9]) it was 98.7%; in assay [6] (setting [10]), 92.9%. Also, the Her2 level in assay [2] is 90% (inactive). Also, the differential viability (reversal) in assay [6] (H69AR cells + 2 uM doxorubicin) is -5.8% (inactive). Besides, the inhibition in assay [7] was -3.29% (inactive); in assay [8], -5.17% (inactive).
As to `CCOc1ccccc1N(C(=O)Cn1nnnc1-c1ccc(C)o1)C(CC)C(=O)NC(C)(C)C` (stereo not given), the viability was 88.5% in assay [1]; 88.5% (inactive) in assay [3]; 120% (inactive) in assay [4]; 88.5% (inactive) in assay [5]; 103% in assay [6] (setting [9]); 88.5% in assay [6] (setting [10]). In addition, the Her2 level in assay [2] was 105% (inactive). Also, in assay [6] (H69AR cells + 2 uM doxorubicin), the differential viability (reversal) was -14.7% (inactive). Also, the inhibition is 1.51% (inactive) in assay [7] and 4.6% (inactive) in assay [8].
For `Cc1cccc(C(OC(=O)c2ccco2)C(=O)NCc2ccccc2)n1` (stereo not given), the viability in assay [1] was 102%; in assay [3], 102% (inactive); in assay [4], 86.6% (inactive); in assay [5], 96.1% (inactive); in assay [6] (setting [9]) it was 88.3%; in assay [6] (setting [10]), 96.1%. In addition, the Her2 level in assay [2] was 90% (inactive). In assay [6] (H69AR cells + 2 uM doxorubicin), the differential viability (reversal) is 7.79% (inactive). Moreover, the results for the inhibition in assay [7] and in assay [8] were -2.03% (inactive) and -1.64% (inactive), respectively.
